This data set deals with MS2 coat protein. Nature of the data set: apparent Kd, MS2 coat protein; higher = weaker binding; RNA-MaP array; FMN 200 µM where present. An outline of the steps: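 Green signal was scaled to red-channel RNA signal and control-cluster median Fmax, and the apparent Kd was taken as the median of filtered per-cluster binding-curve fits. The binding series used SNAP-549-labelled MS2 coat protein from 0.7 or 1.5 nM, doubling to 3 µM, on designs transcribed by stalled E. coli RNA polymerase on Illumina sequencing-chip clusters. Each series ran without and then with constant ligand in 100 mM Tris-HCl pH 7.5, 80 mM KCl, 4 mM MgCl2, BSA, DTT, yeast tRNA and Tween-20.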

Setting [1] is: designed as: ON switch for flavin mononucleotide, no ligand.
Where [2] appears, read: ligand present: flavin mononucleotide, designed as: ON switch for flavin mononucleotide.
[3] abbreviates: designed as: OFF switch for flavin mononucleotide, no ligand.
The mark [4] stands for this setting: ligand present: flavin mononucleotide, designed as: OFF switch for flavin mononucleotide.

From the EternaBench riboswitch data come the findings set out here.

“ACAGAGCCUGACAUGAGGAUCACCCAUGUUAGAUUGUUAUGUUAGGAUAUUGUCUAGCAACUAGACAAGAAGGGAUGCUCUGUG”: the “apparent Kd” value under setting [1] worked out at 0.0201 µM and the “apparent Kd” value under setting [2] worked out at 0.0143 µM.
Regarding “UGCGUGGUCACAGGAUAUGCAAGAUAAACUUUAGCAGAAGGGUGAUCAAUUAGCUCAAUACCACAUGAGGAUCACCCAUGUCUA”, the “apparent Kd” value under setting [1] is 0.0629 µM and the “apparent Kd” value under setting [2] came to 0.314 µM.
On to “AAAUUUAACGAAGGAUAUACUAACAUGAGGAUCACCCAUGUGUGCUUUGUGUUGCUGAAAUUCGGGUAGAAGGUCGUAUACAUA”, for which the “apparent Kd” value was determined as 0.0828 µM under setting [3] and 0.118 µM under setting [4].
Regarding “AGAUAUGAUGCAGGAUAUCUAUCUUGAAUGAGGAGAGAAGGGCAAGCAGAGACAUAAGCCUUAUUACAUGAGGAUCACCCAUGU”, the “apparent Kd” value was 0.0102 µM under setting [3] and 0.0079 µM under setting [4].
Taken in the same sequence, the figures for “GGAUAGGACAGAGGAUAUACGUGCUAGAGAUACUAGCAAAAUUUCCUCACAUGAGGAUCACCCAUGUAGAAGGCCGUCCUAUCG” were 0.00602 µM and 0.0197 µM.
On to “GGAUAGUGUCGUUAUCCGUAGCGAACAUGAGGAUCACCCAUGUAGGAUAUGUUAUUAAACUAAUAACAGAAGGGCGUUGGUCUC”, for which the “apparent Kd” value runs as follows: under setting [3], 0.121 µM; under setting [4], 0.147 µM.
Consider “AUAAGCAUUUAUGUGUGCGUAGCACAGGAUAUGCUCCGCGCACAUGAGGAUCACCCAUGUUCGCAGCAGAAGGGUGCAUGCGUU”, for which the “apparent Kd” value runs as follows: under setting [1], 0.33 µM; under setting [2], 0.0615 µM.
The corresponding values for “GGCGGAGACGUUAACAUGAGGAUCACCCAUGUCGAAGGAGAUGAGGAUAUCGCACACGAUGUGUGUGAGAAGGCAUGGUCUGCC” are 0.0674 µM and 0.0154 µM.
As to “UUGUGCAAAGGAUAUACGUCCGACCUCGUGGAACUGAGAAUACAUGAGGAUCACCCAUGUAGAAGGUUGCCGAG”, the “apparent Kd” value under setting [3] came to 0.0117 µM and the “apparent Kd” value under setting [4] came out at 0.0151 µM.
Taken in the same sequence, the figures for “GCGUCACAAUUAGAACCAAUACGAACAUGAGGAUCACCCAUGUAGGAUAUGCUAGAAGUUGAGUUGCAGAAGGACAUUUAUCGC” were 0.0106 µM and 0.0098 µM.
Taken in the same sequence, the figures for “UGAUCGAGAGAUCUUAGAUUCUGGUAGGAUAUACAUUAAAAGCGCUUUACAUGAGGAUCACCCAUGUAGAAGGACUAGAGUCUA” were 0.00751 µM and 0.00942 µM.
Consider “CGCAAGUAUACAUGAGGAUCACCCAUGUCAGAAAGGGUAAUCAGAAGGUACAAUUAGAGAUAGAGUAAGGAUAUGAAAUUUGCG”, for which the “apparent Kd” value by setting is: under setting [1], 0.75 µM; under setting [2], 0.274 µM.
As for “UACAGCUCGACAGGAUAUACAUCACUGCUUCGGCAGUGUAUCUUAAUAACAUGAGGAUCACCCAUGUAGAAGGGUCGAGCUGUA”, the “apparent Kd” value is, setting by setting: under setting [3], 0.0181 µM; under setting [4], 0.0328 µM.
For “CGAGUACAUGAGGAUCACCCAUGUAAUGAAUUGUCAGGAUAUGGAGAUUGAUGACAUGCGCCAGAAGGGACAUCUG”, the “apparent Kd” value stood at 0.0497 µM under setting [1] and 0.0408 µM under setting [2].
Consider “AGAUCACAUGAGGAUCACCCAUGUCAGGAUAUCGACUGAACAGCUUCGGCUGUUCAGUCGAGAAGGGACAAUUA”, for which the “apparent Kd” value runs as follows: under setting [3], 0.279 µM; under setting [4], 0.86 µM.
As for “UUUAUGUCAGGAUAUGAGGAGUAGAACAAUAGUACUACUCCUCAGAAGGGACAUGAGGAUCACCCAUGUUCCUC”, the “apparent Kd” value under setting [3] turned out to be 0.0207 µM and the “apparent Kd” value under setting [4] was determined as 0.0919 µM.
For “CUAGACAGAUCAGGAUAUCAUCGCAUGGUGCAUCCCUGUGAUUACAUGAGGAUCACCCAUGUGCAUGAGAAGGGAUUACUAUGU”, the “apparent Kd” value is, setting by setting: under setting [3], 0.0465 µM; under setting [4], 0.0131 µM.
As to “GUAGAGUAAGGAUAUCGAGAAUAGGAUAGAAUGGAUAGAAUCGAGAAGGUACAUGAGGAUCACCCAUGUAAUGU”, the “apparent Kd” value reads like this: under setting [3], 0.0203 µM; under setting [4], 0.0186 µM.
For the sequence “GUUGUUUCUGAGGAUAUUAUUUUAUUCGAUUGAUAAGAAGGCAGUACAUGAGGAUCACCCAUGUGGGUAGUUUG”, the “apparent Kd” value worked out at 0.0942 µM under setting [3] and 0.172 µM under setting [4].
Regarding “AGAAACUACGAGAAGGACAUAAAAGGUGCCGCAAACAUGAGGAUCACCCAUGUAGGAUAUCGUAGUUUCAGGAUCGUGAGAUCA”, the “apparent Kd” value reads like this: under setting [3], 0.0284 µM; under setting [4], 0.262 µM.
As to “GUCGUGUGAGGAUAUGGAUAGUAGCAGUGGCGGUCGGCGACCUAGAAGGCACAUGAGGAUCACCCAUGUAAGAG”, the “apparent Kd” value worked out at 0.0406 µM under setting [3] and 0.0378 µM under setting [4].
Consider “CCGGAAUUGCAGGAUAUAGGAGUCGAUAGACACCUAGAAGGGCAGACAUGAGGAUCACCCAUGUGUCCUACCGG”, for which the “apparent Kd” value is 0.0186 µM under setting [3] and 0.0312 µM under setting [4].
The corresponding values for “CUGUUAUAUGAAGGAUAUACUUAACAUGAGGAUCACCCAUGUGGUGUUGUGAGUGAGUGAGUUUAGUAGAAGGUCAAUUCUUUU” are 0.207 µM and 0.221 µM.
Taken in the same sequence, the figures for “AUCAGCUCGUCAGGAUAUACGUCACUGCGUGAGCAGUGUGGUAAGAUCACAUGAGGAUCACCCAUGUAGAAGGGACGAGCUGAU” were 0.0136 µM and 0.271 µM.
Taken in the same sequence, the figures for “AUGCUUUUUGUAGGAUAUACAUUUUGUACGUAUGUAGAAGGACAUGAGGAUCACCCAUGUAAAUAAAUAUUAAAUAUCAUACUU” were 0.0546 µM and 0.0396 µM.
Take “UACAGACAUGAGGAUCACCCAUGUAAGGAUAUCGGUACCGAUGGUAUAAUCUACUCGGCGAGAAGGUACAGUGU”: the “apparent Kd” value turned out to be 0.0232 µM under setting [3] and 0.0267 µM under setting [4].
As to “AUUUAGUGCGAGAAGGCGUGGUCACAUGAGGAUCACCCAUGUCAGUACACGAGGAUAUCGUUUCGCUGUGUAAACACAAGCGAC”, the “apparent Kd” value under setting [1] was 0.0403 µM and the “apparent Kd” value under setting [2] was determined as 0.00615 µM.
For “GUGCGGUAGGAGAAGGACGGAGGCUUCUUUUCAUACAUGAGGAUCACCCAUGUAGGAUAUCCUACCUCACGCGGCCUACUACUG”, the “apparent Kd” value reads like this: under setting [3], 0.00836 µM; under setting [4], 0.0077 µM.
Regarding “CGAAUGUAGACAGGAUAUCCUGGACAUGAGGAUCACCCAUGUGCAUAAAAUGGAGAAGGGUCACGGAGGCCCUGUGGGCAGGGU”, the “apparent Kd” value runs as follows: under setting [1], 0.0444 µM; under setting [2], 0.00921 µM.
“CCUCGACGGUAGGAUAUCGUCAAACUAUUGUGAUGAGAAGGACUGACAUGAGGAUCACCCAUGUUAACGUGAUG”: the “apparent Kd” value was found to be 0.018 µM under setting [3] and 0.0262 µM under setting [4].
For “UUUUAACAUGAGGAUCACCCAUGUGAGGAUAUCGUAAUUUUUAUUAAUAUUAAUAAAACGAGAAGGCACAUUUU”, the “apparent Kd” value came out at 0.0966 µM under setting [3] and 0.081 µM under setting [4].
Taken in the same sequence, the figures for “AUAAUGUAAGGAUAUCAGUCGACUAGCCUCGGCUAGUCGACUGAGAAGGUACAUGAGGAUCACCCAUGUGGUUC” were 1.13 µM and 0.484 µM.
For “AUAUCUCUGUAAGGAUAUAGAUGGUGUACGCCUCCGACAUGAGGAUCACCCAUGUUAUAUUUUGUCUAGAAGGUACAGUGUCGG”, the “apparent Kd” value under setting [1] stood at 0.389 µM and the “apparent Kd” value under setting [2] was determined as 0.222 µM.
For the sequence “UCUGGUCGAGGAUAUGCAUUCGUGCUUCGGCACGUAAGGUCACAUGAGGAUCACCCAUGUAGAAGGCGACCAGA”, the “apparent Kd” value is, setting by setting: under setting [3], 0.0196 µM; under setting [4], 0.0359 µM.
Regarding “ACAUACAUUCGAGGAUAUCGGUGAACAAAUUAACGAGAAGGCGAUAUAAGUUUUAAUCUUAUGAACAUGAGGAUCACCCAUGUA”, the “apparent Kd” value stood at 0.0264 µM under setting [1] and 0.0243 µM under setting [2].
As for “AUCAUGAGAGGAUAUACAUGAGGAUCACCCAUGUGGUAAACACCAUGAGCUCAAUUACGUAGAAGGCUCAUUUG”, the “apparent Kd” value reads like this: under setting [3], 0.0264 µM; under setting [4], 0.0456 µM.
Taken in the same sequence, the figures for “GGUACUCAAAGAGUACCAAUACGAACAUGAGGAUCACCCAUGUAGGAUAUGCUACUCAAAGAGUAGCAGAAGGACAUGUGCUUA” were 0.0259 µM and 0.135 µM.
Regarding “AUAUCUUACCAAGGAUAUUUAAGAUUUGUGUAGACAUGAGGAUCACCCAUGUGGCCUUAGUCACGGGAGAAGGUGGUUUGAUAU”, the “apparent Kd” value by setting is: under setting [1], 0.878 µM; under setting [2], 0.493 µM.
The corresponding values for “GGAUAUGUCGUCUACAUGAGGAUCACCCAUGUCGAUAGACAUGAGGAUAUCGAUAAGAAUUGUAUCGAGAAGGUAUGUAGGUCC” are 0.023 µM and 0.0302 µM.
Regarding “GUCAGCUCGUGAGGAUAUACAACACUGCUCCGGCAGUGUAUUAAGAUCACAUGAGGAUCACCCAUGUAGAAGGCACGAGCUGAU”, the “apparent Kd” value is, setting by setting: under setting [3], 0.0134 µM; under setting [4], 0.237 µM.
As to “ACUGGUCGAGGAUAUACGUGACGUGCUUCGGCACGAGGUCUACAUGAGGAUCACCCAUGUAGAAGGCGACCAGU”, the “apparent Kd” value is 0.017 µM under setting [3] and 0.0539 µM under setting [4].
Taken in the same sequence, the figures for “CUUGUUUAUGUAGGAUAUGCCUGGCGUGCCUUUGCAGAAGGACAUGAGGAUCACCCAUGUAGUAUGAGGCUUACCCUUGUCGCC” were 0.0282 µM and 0.0245 µM.
Taken in the same sequence, the figures for “GUGUACAGAGGAUAUACGGGAGCAUGGAAACAUGCAACCUCACAUGAGGAUCACCCAUGUAGAAGGCUGUACAC” were 0.162 µM and 0.243 µM.
On to “AUACCUUAUGAGAAGGCGGUCAUGAAACAUGAUCGAGGAUAUCAUGUAAACAUGAGGAUCACCCAUGUAUGGGUAUUAUGGUAG”, for which the “apparent Kd” value is, setting by setting: under setting [1], 0.0617 µM; under setting [2], 0.0123 µM.
For “UGUCGGAGCAGAGGAUAUUACAUGAGGAUCACCCAUGUAUGAACCAAUAGCCGGAAACAGCAAUGUAAGAAGGCUGCUCCGACA”, the “apparent Kd” value is 0.00464 µM under setting [3] and 0.00688 µM under setting [4].
As to “GCCAUCGCAUGAGGAUAUGGUCACCUUUGGUGACCAGAAGGCAUGUCAUAAGACAUGAGGAUCACCCAUGUAGUUAAGAUGGCA”, the “apparent Kd” value came out at 0.843 µM under setting [1] and 0.048 µM under setting [2].
Consider “GACUCUAAGUUUGUCAGUUAGAGAGAGGAUAUGGAAAACUUGACAUGAGGAUCACCCAUGUAUAAUCAGAAGGCUCGAGUACGA”, for which the “apparent Kd” value is, setting by setting: under setting [1], 0.0129 µM; under setting [2], 0.00891 µM.
Take “GUGCGGUCAGGAUAUGCAUGGCGGGACUUGCGUCGUGGCGUGGAGAAGGGACAUGAGGAUCACCCAUGUGGAGU”: the “apparent Kd” value stood at 0.0766 µM under setting [3] and 0.0453 µM under setting [4].
